Test results published in ChEMBL document CHEMBL3244150, “Semisynthetic cephalosporins. Synthesis and structure-activity relationships of analogues with 7-acyl groups derived from 2-(cyanomethylthio)acetic acid or 2-[(2,2,2-trifluoroethyl)thio]acetic acid and their sulfoxides and sulfones” (1977).
≈ marks a conversion by molar mass, not a printed value. Calls of active or inactive are those of the source. The calls are words filed in the database; no cut-off is given here.

Experiments:
[1] = tested on: Staphylococcus aureus; assay: Antibacterial activity against penicillin G-resistant Staphylococcus aureus HH 127 after overnight incubation by twofold agar dilution method; assay type: functional
Method in brief: (§1)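 MIC (ug/ml) determined by twofold agar dilution on Trypticase soy agar buffered to pH 6.0.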

[2] = tested on: Escherichia coli; assay: Antibacterial activity against Escherichia coli 12140 after overnight incubation by twofold agar dilution method; assay type: functional
Method in brief: (§2)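 Twofold agar dilution on Trypticase soy agar buffered to pH 6.0. MIC recorded in ug/ml.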

[3] = tested on: Escherichia coli; assay: Antibacterial activity against Escherichia coli 12140 infected in sc dosed mouse assessed as mouse survival after 3 days; assay type: functional; settings: Escherichia coli, 12140, sc, 72 h; read-out: PD50
Method in brief: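 Mice infected ip with approximately 2 X 10 organisms per mouse of E. coli 12140 culture diluted in 5% hog gastric mucin (uniformly lethal). Fourfold dilutions dosed sc in equally divided portions at 1 and 5 h postinfection; five groups of ten mice each. Survivors observed for 3 days. PD50 = total dose (mg/kg) protecting 50% of mice, calculated by Litchfield and Wilcoxon method.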

[4] = tested on: Klebsiella aerogenes; assay: Antibacterial activity against Enterobacter aerogenes ATCC 13048 after overnight incubation by twofold agar dilution method; assay type: functional; method in brief: as §2
[5] = tested on: Pseudomonas aeruginosa; assay: Antibacterial activity against Pseudomonas aeruginosa after overnight incubation by twofold agar dilution method; assay type: functional, organism-based; method in brief: as §2
[6] = tested on: Klebsiella pneumoniae; assay: Antibacterial activity against Klebsiella pneumoniae 4200 after overnight incubation by twofold agar dilution method; assay type: functional; method in brief: as §2
[7] = tested on: Salmonella paratyphi; assay: Antibacterial activity against Salmonella paratyphi ATCC 12176 after overnight incubation by twofold agar dilution method; assay type: functional, Salmonella enterica subsp. enterica serovar Paratyphi A; settings: Salmonella enterica; method in brief: as §1
[8] = tested on: Enterococcus faecalis; assay: Antibacterial activity against Streptococcus faecalis after overnight incubation by twofold agar dilution method; assay type: functional; method in brief: as §2
[9] = tested on: Shigella flexneri; assay: Antibacterial activity against Shigella paradysenteriae HH 117 after overnight incubation by twofold agar dilution method; assay type: functional; method in brief: as §1

Compound | MIC [1] [µg/mL] | MIC [2] [µg/mL] | ED50 [3] [mg/kg] | MIC [4] [µg/mL] | Activity [5] | MIC [6] [µg/mL] | MIC [7] [µg/mL] | MIC [8] [µg/mL] | MIC [9] [µg/mL]
CC(=O)OCC1=C(C(=O)[O-])N2C(=O)[C@@H](NC(=O)C[S+]([O-])CC(F)(F)F)[C@H]2SC1.[Na+] (stereo not given in full) | 0.8 | 6.3 | 25 | 6.3 | inactive | 3.1 | 1.6 | > 13 | 3.1
Cc1nnc(SCC2=C(C(=O)[O-])N3C(=O)[C@@H](NC(=O)C[S+]([O-])CC(F)(F)F)[C@H]3SC2)s1.[Na+] (stereo not given in full) | 0.8 | 3.1 | 6 | 6.3 | inactive | 3.1 | 1.6 | > 13 | 0.8
Cn1nnnc1SCC1=C(C(=O)[O-])N2C(=O)[C@@H](NC(=O)C[S+]([O-])CC(F)(F)F)[C@H]2SC1.[Na+] (stereo not given in full) | 1.6 | 0.8 | 1.5 | 6.3 | inactive | 0.4 | 1.6 | > 13 | 0.4
CC(=O)OCC1=C(C(=O)O)N2C(=O)[C@@H](NC(=O)CC#N)[C@H]2SC1 [CEPHACETRILE] | 0.4 (≈ 1.18 µM) | 6.3 (≈ 18.6 µM) | 25 | 6.3 (≈ 18.6 µM) | inactive | 3.1 (≈ 9.14 µM) | 3.1 (≈ 9.14 µM) | > 13 | 3.1 (≈ 9.14 µM)
Cc1nnc(SCC2=C(C(=O)[O-])N3C(=O)[C@@H](NC(=O)C[S+]([O-])CC#N)[C@H]3SC2)s1.[Na+] (stereo not given in full) | 0.8 | 3.1 | 22 | 6.3 | inactive | 1.6 | 0.8 | > 13 | 0.8
CC(=O)OCC1=C(C(=O)O)N2C(=O)[C@@H](NC(=O)Cc3cccs3)[C@H]2SC1 [CEPHALOTHIN] | 0.2 (≈ 0.504 µM) | 3.1 (≈ 7.82 µM) | 50 | 50 (≈ 126 µM) | inactive | 3.1 (≈ 7.82 µM) | 1.6 (≈ 4.04 µM) | > 13 | 6.3 (≈ 15.9 µM)
Cc1nnc(SCC2=C(C(=O)[O-])N3C(=O)[C@@H](NC(=O)CSCC(F)(F)F)[C@H]3SC2)s1.[Na+] | 0.2 | 6.3 | 33 | 25 | inactive | 6.3 | 6.3 | > 13 | 1.6
Cc1nnc(SCC2=C(C(=O)[O-])N3C(=O)[C@@H](NC(=O)CS(=O)(=O)CC(F)(F)F)[C@H]3SC2)s1.[Na+] | 1.6 | 6.3 | 35 | 12.5 | inactive | 6.3 | 6.3 | > 13 | 6.3
CC(=O)OCC1=C(C(=O)[O-])N2C(=O)[C@@H](NC(=O)CS(=O)(=O)CC(F)(F)F)[C@H]2SC1.[Na+] | 3.1 | 25 | 100 | 50 | inactive | 6.3 | 3.1 | > 13 | 12.5
Cn1nnnc1SCC1=C(C(=O)O)N2C(=O)[C@@H](NC(=O)CSC(F)(F)F)[C@H]2SC1 [CEFAZAFLUR] | 0.4 (≈ 0.85 µM) | 0.4 (≈ 0.85 µM) | 2 | 1.6 (≈ 3.4 µM) | inactive | 0.8 (≈ 1.7 µM) | 0.4 (≈ 0.85 µM) | > 13 | 0.2 (≈ 0.425 µM)
CC(=O)OCC1=C(C(=O)[O-])N2C(=O)[C@@H](NC(=O)C[S+]([O-])CC#N)[C@H]2SC1.[Na+] (stereo not given in full) | 1.6 | 12.5 | 21 | 25 | inactive | 6.3 | 3.1 | > 13 | 6.3
Cc1nnc(SCC2=C(C(=O)O)N3C(=O)[C@@H](NC(=O)CS(=O)(=O)CC#N)[C@H]3SC2)s1 | 1.6 (≈ 3.27 µM) | 6.3 (≈ 12.9 µM) | 15 | 12.5 (≈ 25.5 µM) | inactive | 6.3 (≈ 12.9 µM) | 6.3 (≈ 12.9 µM) | > 13 | 3.1 (≈ 6.33 µM)
Cn1nnnc1SCC1=C(C(=O)[O-])N2C(=O)[C@@H](NC(=O)C[S+]([O-])CC#N)[C@H]2SC1.[Na+] (stereo not given in full) | 1.6 | 1.6 | 10 | 12.5 | inactive | 1.6 | 0.8 | > 13 | 1.6
Cn1nnnc1SCC1=C(C(=O)[O-])N2C(=O)[C@@H](NC(=O)CSCC(F)(F)F)[C@H]2SC1.[Na+] | 0.2 | 1.6 | 11 | 6.3 | inactive | 3.1 | 0.8 | > 13 | 0.4
Cc1nnc(SCC2=C(C(=O)O)N3C(=O)[C@@H](NC(=O)Cn4cnnn4)[C@H]3SC2)s1 [CEFAZOLIN] | 0.4 (≈ 0.88 µM) | 0.8 (≈ 1.76 µM) | 6 | 1.6 (≈ 3.52 µM) | inactive | 0.8 (≈ 1.76 µM) | 0.8 (≈ 1.76 µM) | > 13 | 0.4 (≈ 0.88 µM)
CC(=O)OCC1=C(C(=O)[O-])N2C(=O)[C@@H](NC(=O)CSCC(F)(F)F)[C@H]2SC1.[Na+] | 0.4 | 6.3 | 184 | 50 | inactive | 3.1 | 6.3 | > 13 | 6.3
Cc1nnc(SCC2=C(C(=O)[O-])N3C(=O)[C@@H](NC(=O)CSCC#N)[C@H]3SC2)s1.[Na+] | 0.2 | 1.6 | 14 | > 200 | inactive | 1.6 | 1.6 | > 13 | 1.6
CC(=O)OCC1=C(C(=O)[O-])N2C(=O)[C@@H](NC(=O)CSCC#N)[C@H]2SC1.[Na+] | 0.2 | 6.3 | > 200 | > 200 | inactive | 1.6 | 1.6 | > 13 | 6.3
CC(=O)OCC1=C(C(=O)O)N2C(=O)[C@@H](NC(=O)CS(=O)(=O)CC#N)[C@H]2SC1 | 1.6 (≈ 3.83 µM) | 6.3 (≈ 15.1 µM) | 35 | 50 (≈ 120 µM) | inactive | 25 (≈ 59.9 µM) | 3.1 (≈ 7.43 µM) | > 13 | 6.3 (≈ 15.1 µM)
Cn1nnnc1SCC1=C(C(=O)[O-])N2C(=O)[C@@H](NC(=O)CSCC#N)[C@H]2SC1.[Na+] | 0.4 | 0.8 | 11 | 12.5 | inactive | 1.6 | 0.4 | > 13 | 0.8
